Data published in ChEMBL document CHEMBL2331340, “Novel antitumor indolizino[6,7-b]indoles with multiple modes of action: DNA cross-linking and topoisomerase I and II inhibition” (J Med Chem, 2013).
pIC50: −log10 of the molar value. The source made the active and inactive calls. The rule behind the calls is not given here.

Key:
Escherichia coli = assay: Induction of Escherichia coli pEGFP-N1 DNA interstrand cross-linking at 1 to 10 uM after 2 hrs by alkaline agarose gel shift assay
Summary of the method: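 Plasmid pEGFP-N1 DNA (1500 ng) incubated with compound at 1, 5 and 10 μM in 3 mM NaCl/1 mM sodium phosphate pH 7.4/1 mM EDTA, 2 h at 37 °C. DNA then BamHI-linearized, EtOH-precipitated, denatured in 0.5 N NaOH/10 mM EDTA, run on 0.8% alkaline agarose at 4 °C (18 V, 22 h), stained with ethidium bromide.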

KB = assay: Cytotoxicity against human KB cells after 72 hrs by Alamar blue assay
[1] = Cell cycle arrest in human CL141T cells assessed as accumulation at S phase at 3.75 to 15 uM after 24 hrs by propidium iodide staining-based FACS flow cytometric analysis; assay type: functional
Summary of the method: (§1)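 CL141T cells treated at 0.5-, 1- and 2-fold IC50 for 24, 48 and 72 h. Cells fixed in ice-cold 70% EtOH, then stained with 4 μg/mL propidium iodide in PBS with 1% Triton X-100 and 0.1 mg/mL RNase A. Phase distribution from flow cytometry DNA histograms; sub-G1 fraction scored as well.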

[2] = Cytotoxicity against human HEL299 cells; assay type: cell-based; settings: HEL 299
PC-3 = assay: Cytotoxicity against human PC3 cells after 72 hrs by Alamar blue assay; assay type: functional, cell-based; settings: PC-3, 72 h
Summary of the method: (§2)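 Cells exposed to compound for 72 h, then Alamar blue added with a further 10−12 h at 37 °C and a spectrophotometric read. IC50 from six or seven concentrations by median-effect analysis; mean ± STDEV, n = 3. CL141T is a line derived from a patient lung tumor passaged as a SCID mouse xenograft.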

[3] = Cytotoxicity against human CL141T cells after 72 hrs by Alamar blue assay; assay type: functional, cell-based; summary of the method: as §2
[4] = Cell cycle arrest in human CL141T cells assessed as accumulation at G2/M phase at 0.5 x IC50 to 1 x IC50 after 48 to 72 hrs by propidium iodide staining-based FACS flow cytometric analysis; assay type: functional; summary of the method: as §1
MX1 [5] = assay: Antitumor activity against human MX1 cells xenografted in nude mouse assessed as tumor growth inhibition at 35 mg/kg, iv qd administered 4 days measured on day 20 relative to vehicle-treated control; assay type: functional; settings: read-out: TGI
[6] = Cell cycle arrest in human CL141T cells assessed as accumulation at sub-G1 phase at 0.5 x IC50 to 2 x IC50 after 72 hrs by propidium iodide staining-based FACS flow cytometric analysis; assay type: functional; summary of the method: as §1
[7] = Cell cycle arrest in human CL141T cells assessed as accumulation at G2/M phase at 2 x IC50 after 24 hrs by propidium iodide staining-based FACS flow cytometric analysis; assay type: functional; summary of the method: as §1
MX1 [8] = assay: Cytotoxicity against human MX1 cells after 72 hrs by SRB assay; assay type: functional, cell-based; settings: MX1, 72 h
[9] = Cytotoxicity against human KB-VIN10 cells after 72 hrs by Alamar blue assay; settings: KB-VIN10, 72 h
[10] = Cytotoxicity against human OECM1 cells after 72 hrs by Alamar blue assay; assay type: functional, cell-based; settings: OECM1, 72 h; summary of the method: as §2
[11] = Resistance factor, ratio of IC50 for human KB-VIN10 cells to IC50 for human KB cells; assay type: functional
Mus musculus [12] = assay: Toxicity in nude mouse xenografted with human MX1 cells assessed as body weight loss at 35 mg/kg, iv qd administered 4 days measured for 20 days; assay type: organism-based; set-up: dose 35 mg/kg, route intravenous; settings: in vivo, 480 h
HCT-116 = assay: Cytotoxicity against human HCT116 cells after 72 hrs by Alamar blue assay; assay type: functional, cell-based; settings: HCT-116, 72 h; summary of the method: as §2
CCRF-CEM = assay: Cytotoxicity against human CCRF-CEM cells after 72 hrs by XTT assay; assay type: functional, cell-based
Summary of the method: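 CCRF-CEM T-ALL cells incubated with compound for 72 h. XTT with phenazine methosulfate then added for 6 h at 37 °C, absorbance read at 450 and 630 nm. IC50 from six or seven concentrations by median-effect analysis; mean ± STDEV, n = 3.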

[13] = target: DNA topoisomerase 2-alpha (Homo sapiens) (UniProt P11388); settings: 50 to 200 uM
[14] = Cytotoxicity against human MES-SA/Dx5 cells after 72 hrs by Presto Blue assay; assay type: functional, cell-based; settings: MES-SA/Dx5, 72 h
Summary of the method: (§3)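 MES-SA and doxorubicin-resistant MES-SA/dx5 cells exposed for 72 h, then PrestoBlue added for 3 h at 37 °C, absorbance read at 570 and 600 nm. IC50 by median-effect analysis of six or seven concentrations; mean ± STDEV of three to six independent experiments.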

NCI-H460 [15] = assay: Induction of apoptosis in human H460 cells assessed as increase in cleaved caspase 3 expression at IC50 after 24 to 72 hrs by Western blotting analysis; assay type: functional, cell-based
Summary of the method: (§4)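 H460 cells treated at IC50 for 24 and 72 h. Lysate proteins separated by SDS-PAGE and blotted to nitrocellulose, blocked in 5% milk/PBST. Primary antibodies to caspase-3, caspase-7, PARP (full-length and cleaved) and β-actin applied for 1 h at room temperature or overnight at 4 °C; HRP secondary with ECL detection.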

NCI-H460 [16] = assay: Induction of apoptosis in human H460 cells assessed as increase in cleaved caspase 7 expression at IC50 after 24 to 72 hrs by Western blotting analysis; assay type: functional, cell-based; summary of the method: as §4
NCI-H460 [17] = assay: Induction of apoptosis in human H460 cells assessed as increase in apoptotic cells at IC50 after 72 hrs by annexin V-FITC/propidium iodide staining-based FACS flow cytometric analysis (reference value: 9.29%); assay type: functional
Mus musculus [18] = assay: Toxicity in nude mouse xenografted with human MX1 cells assessed as body weight loss at 25 mg/kg, iv qd administered 3 days measured for 20 days; assay type: organism-based; set-up: dose 25 mg/kg, route intravenous; settings: in vivo, 480 h
MES-SA = assay: Resistance factor, ratio of IC50 for human MES-SA/Dx5 cells to IC50 for human MES-SA cells; assay type: functional
[19] = Cytotoxicity against human H460 cells after 72 hrs by Alamar blue assay; assay type: functional, cell-based; settings: NCI-H460, 72 h; summary of the method: as §2
NCI-H460 [20] = assay: Induction of apoptosis in human H460 cells assessed as increase in apoptotic cells at IC50 after 24 hrs by annexin V-FITC/propidium iodide staining-based FACS flow cytometric analysis (reference value: 4.1%); assay type: functional
A549 = assay: Cytotoxicity against human A549 cells after 72 hrs by Alamar blue assay; assay type: functional, cell-based; settings: A549, 72 h; summary of the method: as §2
[21] = Cell cycle arrest in human CL141T cells assessed as accumulation at S phase at 1 x IC50 to 2 x IC50 after 24 hrs by propidium iodide staining-based FACS flow cytometric analysis; assay type: functional; summary of the method: as §1
MX1 [22] = assay: Antitumor activity against human MX1 cells xenografted in nude mouse assessed as tumor growth inhibition at 25 mg/kg, iv qd administered 3 days measured on day 20 relative to vehicle-treated control; assay type: functional; settings: read-out: TGI
[23] = Cell cycle arrest in human CL141T cells assessed as accumulation at G1 phase at 1 x IC50 to 2 x IC50 after 24 hrs by propidium iodide staining-based FACS flow cytometric analysis; assay type: functional; summary of the method: as §1
[24] = Cell cycle arrest in human CL141T cells assessed as accumulation at S phase at 0.5 x IC50 after 24 hrs by propidium iodide staining-based FACS flow cytometric analysis; assay type: functional; summary of the method: as §1
NCI-H460 [25] = assay: Induction of apoptosis in human H460 cells assessed as increase in cleaved PARP expression at IC50 after 24 to 72 hrs by Western blotting analysis; assay type: functional, cell-based; summary of the method: as §4
HT-29 = assay: Cytotoxicity against human HT-29 cells after 72 hrs by Alamar blue assay; assay type: functional, cell-based; settings: HT-29, 72 h; summary of the method: as §2
[26] = Cytotoxicity against human MES-SA cells after 72 hrs by Presto Blue assay; assay type: functional, cell-based; summary of the method: as §3

Chain of DNA topoisomerase 2-alpha (Homo sapiens) (P11388 whole entry): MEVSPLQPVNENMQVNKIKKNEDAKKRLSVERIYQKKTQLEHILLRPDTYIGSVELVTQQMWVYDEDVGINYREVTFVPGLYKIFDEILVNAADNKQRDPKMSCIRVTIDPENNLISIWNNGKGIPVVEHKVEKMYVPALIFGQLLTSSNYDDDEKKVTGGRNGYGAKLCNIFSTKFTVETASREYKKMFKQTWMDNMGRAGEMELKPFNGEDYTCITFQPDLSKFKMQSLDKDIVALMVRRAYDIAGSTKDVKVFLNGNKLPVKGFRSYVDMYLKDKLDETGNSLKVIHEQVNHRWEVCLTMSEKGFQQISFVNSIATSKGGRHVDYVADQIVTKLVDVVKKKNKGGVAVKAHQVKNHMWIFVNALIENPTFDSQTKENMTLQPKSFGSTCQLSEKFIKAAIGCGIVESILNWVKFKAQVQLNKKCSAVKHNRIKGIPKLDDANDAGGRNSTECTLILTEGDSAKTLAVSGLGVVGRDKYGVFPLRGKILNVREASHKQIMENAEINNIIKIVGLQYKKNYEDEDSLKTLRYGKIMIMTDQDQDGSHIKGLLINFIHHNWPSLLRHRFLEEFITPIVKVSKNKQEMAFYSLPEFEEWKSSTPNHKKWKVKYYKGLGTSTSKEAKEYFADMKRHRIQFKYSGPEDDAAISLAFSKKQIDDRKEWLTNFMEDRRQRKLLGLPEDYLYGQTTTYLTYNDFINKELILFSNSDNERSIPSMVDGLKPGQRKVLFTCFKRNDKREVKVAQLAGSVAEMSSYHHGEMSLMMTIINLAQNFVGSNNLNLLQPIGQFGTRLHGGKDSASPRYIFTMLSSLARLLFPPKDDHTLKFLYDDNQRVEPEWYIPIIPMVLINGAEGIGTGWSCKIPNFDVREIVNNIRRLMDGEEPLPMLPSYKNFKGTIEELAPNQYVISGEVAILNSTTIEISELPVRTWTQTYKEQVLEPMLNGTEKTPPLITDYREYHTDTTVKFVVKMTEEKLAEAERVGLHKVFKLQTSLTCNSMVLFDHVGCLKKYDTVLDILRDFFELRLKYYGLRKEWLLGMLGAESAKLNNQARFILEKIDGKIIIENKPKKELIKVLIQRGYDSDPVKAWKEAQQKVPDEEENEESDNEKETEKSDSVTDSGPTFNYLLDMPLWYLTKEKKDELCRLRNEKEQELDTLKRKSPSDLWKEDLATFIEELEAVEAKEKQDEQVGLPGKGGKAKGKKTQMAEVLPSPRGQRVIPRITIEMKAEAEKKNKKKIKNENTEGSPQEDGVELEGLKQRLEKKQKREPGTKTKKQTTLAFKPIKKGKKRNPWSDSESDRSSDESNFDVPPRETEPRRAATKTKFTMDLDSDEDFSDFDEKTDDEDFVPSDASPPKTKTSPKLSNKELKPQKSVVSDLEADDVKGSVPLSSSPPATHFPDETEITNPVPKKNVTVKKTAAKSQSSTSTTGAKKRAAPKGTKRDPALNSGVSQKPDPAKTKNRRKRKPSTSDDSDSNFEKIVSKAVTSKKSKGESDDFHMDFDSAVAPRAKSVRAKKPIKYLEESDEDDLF

| SMILES | Activity (Escherichia coli) | pIC50 (KB) | pIC50 [2] | pIC50 (PC-3) | pIC50 [3] | Activity [4] | Activity [6] | Activity [7] | pIC50 [9] | pIC50 [10] | Ratio IC50 [11] | pIC50 (HCT-116) | pIC50 (CCRF-CEM) | further results |
| --- | --- | --- | --- | --- | --- | --- | --- | --- | --- | --- | --- | --- | --- | --- |
| CC(C)NC(=O)OCc1c(COC(=O)NC(C)C)c(-c2ccc(F)cc2)n2c1Cc1c(n(C)c3ccccc13)C2 | Active | 4.85 | 4.59 | 5.17 | 5.13 | Active | Active | inactive | 4.81 | 5.18 | 1.1 | 5.22 | 6.96 | Activity [1]: Active; inhibition in vivo at 35 mg/kg (MX1 [5]): > 99%; pIC50 (MX1 [8]): 5.66; Activity (Mus musculus [12]): Toxic |
| COc1cc([C@@H]2c3cc4c(cc3[C@@H](O[C@@H]3O[C@@H]5CO[C@@H](C)O[C@H]5[C@H](O)[C@H]3O)[C@H]3COC(=O)[C@H]23)OCO4)cc(OC)c1O | – | – | – | – | – | – | – | – | – | – | – | – | – | inhibition [13]: Active |
| CCn1c2c(c3ccccc31)Cc1c(CO)c(CO)c(C)n1C2 | Active | 5.83 | 5.65 | 5.58 | 6.10 | Active | Active | inactive | 6.05 | 5.93 | 0.62 | 5.77 | 7.00 | pIC50 [14]: 6.62; Activity (NCI-H460 [15]): Active; Activity (NCI-H460 [16]): Active; Activity (NCI-H460 [17]): 43.52%; Activity (Mus musculus [18]): Toxic; Ratio IC50 (MES-SA): 0.6; pIC50 [19]: 6.14; Activity (NCI-H460 [20]): 12.92%; pIC50 (A549): 5.53; Activity [21]: Active; inhibition in vivo at 25 mg/kg (MX1 [22]): > 99%; Activity [23]: Active; Activity [24]: Active; Activity (NCI-H460 [25]): Active; pIC50 (HT-29): 5.21; pIC50 [26]: 6.40 |
